From ChEMBL document CHEMBL1154042, “2-Oxoamide inhibitors of phospholipase A2 activity and cellular arachidonate release based on dipeptides and pseudodipeptides” (Bioorg Med Chem, 2009)

test system: RAW264.7; assay: Antiinflammatory activity in mouse RAW264.7 cells assessed as inhibition of Kdo2 lipid-A-stimulated arachidonic acid release after 1 hr; format: functional, cell-based; conditions: RAW264.7, 1 h
Outline: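 RAW 264.7 macrophages grown in DMEM with 10% FBS, 2 mM glutamine, penicillin/streptomycin and non-essential amino acids at 37 °C, 5% CO2. Plated at 2 × 10^6 cells per well, adhered overnight. Inhibitor added 30 min before Kdo2-Lipid A, supernatants taken 1 h after stimulation. AA extracted and quantitated by HPLC-MS, normalized to pmol per million cells by DNA quantitation. IC50 = concentration giving half of the maximal inhibition seen.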

Row | SMILES | IC50
1 | CCCCCCCCCCCCCCC(=O)C(=O)NCCCC(=O)O | 25 µM
2 | CCCCCCCCCCC(=O)C(=O)N[C@@H](CCCC)CCC(=O)O | 10 µM
3 | CCCCCCCCCCCCCCC(=O)C(=O)N[C@H](/C=C/C(=O)O)CCCC | 25 µM
4 | CCCCCCCCCCCCCCC(=O)C(=O)N[C@H](CCC(=O)O)CC(C)C | 25 µM
5 | CCCCCCCCCCCCCCC(=O)C(=O)N[C@@H](CCCC)CCCC(=O)O | 7 µM
6 | CCCCCCCCCCCCCCC(=O)C(=O)N[C@@H](CCCC)CCC(=O)O | 25 µM
7 | CCCCCCCCCCCCCCC(=O)C(=O)N[C@@H](CCCC)COCC(=O)O | 2 µM

target: T1, Phospholipase A2 group V (Homo sapiens) (UniProt P39877); assay: Inhibition of human group-5 sPLA2 at 0.091 mole fraction by mixed micellar assay; conditions: not given
T1 sequence (whole entry): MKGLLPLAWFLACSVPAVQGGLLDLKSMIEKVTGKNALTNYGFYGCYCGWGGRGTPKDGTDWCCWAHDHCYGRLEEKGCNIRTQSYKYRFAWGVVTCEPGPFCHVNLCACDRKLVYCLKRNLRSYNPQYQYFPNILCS
Outline: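 Radiometric modified Dole assay screening at 0.091 mole fraction inhibitor, giving percent inhibition. Mixed micelles of 400 μM Triton X-100, 99 μM DPPC and 1.5 μM 14C-DPPC in 50 mM Tris pH 8.0 with 5 mM CaCl2.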

Row | SMILES | inhibition
8 | CCCCCCCCCCCCCCC(=O)C(=O)N[C@H](C(=O)NCC(=O)OC(C)(C)C)C(C)C | 78%
9 | CCCCCCCCCCCCCCC(=O)C(=O)N[C@@H](CCCC)C(=O)NCC(=O)OCC | 63%
10 | CCCCCCCCCCCCCCC(=O)C(=O)N[C@@H](CCCC)COCC(=O)OCC | 81%
11 | CCCCCCCCCCCCCCC(=O)C(=O)N[C@@H](CCCC)C(=O)NCC(=O)O | < 25%
12 | CCCCCCCCCCCCCCC(=O)C(=O)N[C@@H](CCCC)C(=O)NCC(=O)OC | 65%
13 | CCCCCCCCCCCCCCC(=O)C(=O)N[C@H](C(=O)NCC(=O)O)C(C)C | < 25%
14 | CCCCCCCCCCCCCCC(=O)C(=O)N[C@@H](CCCC)C(=O)NCC(=O)OC(C)(C)C | 59%
15 | CCCCCCCCCCCCCCC(=O)C(=O)N[C@H](C(=O)NCC(=O)OC)C(C)C | < 25%
16 | CCCCCCCCCCCCCCC(=O)C(=O)N[C@@H](CCCC)COCC(=O)OC(C)(C)C | 57%
17 | CCCCCCCCCCCCCCC(=O)C(=O)N[C@@H](CCCC)COCC(=O)O | < 25%

target: T2, 85/88 kDa calcium-independent phospholipase A2 (Homo sapiens) (UniProt O60733); assay: Inhibition of human group-6A iPLA2 at 0.091 mole fraction by mixed micellar assay; conditions: not given
T2 sequence (whole entry): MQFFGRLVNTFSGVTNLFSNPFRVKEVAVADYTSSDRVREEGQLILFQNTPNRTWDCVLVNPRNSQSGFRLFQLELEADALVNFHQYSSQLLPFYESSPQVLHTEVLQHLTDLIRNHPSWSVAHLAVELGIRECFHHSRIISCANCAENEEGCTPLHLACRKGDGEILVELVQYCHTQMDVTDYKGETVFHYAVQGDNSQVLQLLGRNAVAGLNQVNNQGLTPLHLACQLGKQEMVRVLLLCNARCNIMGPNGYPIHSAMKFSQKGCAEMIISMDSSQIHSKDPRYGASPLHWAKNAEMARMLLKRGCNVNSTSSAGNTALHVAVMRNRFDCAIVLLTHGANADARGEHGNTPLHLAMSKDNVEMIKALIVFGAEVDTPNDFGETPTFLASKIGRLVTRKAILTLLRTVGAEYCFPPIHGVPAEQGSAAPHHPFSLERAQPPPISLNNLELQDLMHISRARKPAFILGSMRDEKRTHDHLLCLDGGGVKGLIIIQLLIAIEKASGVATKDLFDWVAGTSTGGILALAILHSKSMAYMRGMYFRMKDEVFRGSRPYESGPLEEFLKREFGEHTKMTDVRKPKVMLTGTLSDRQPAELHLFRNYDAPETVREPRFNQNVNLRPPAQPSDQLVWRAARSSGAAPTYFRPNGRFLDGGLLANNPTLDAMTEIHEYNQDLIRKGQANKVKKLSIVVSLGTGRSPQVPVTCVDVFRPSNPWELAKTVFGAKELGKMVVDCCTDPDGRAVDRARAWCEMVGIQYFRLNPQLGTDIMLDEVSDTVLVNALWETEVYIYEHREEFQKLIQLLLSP
Outline: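 Modified Dole assay, percent inhibition at 0.091 mole fraction inhibitor. Micelles were either 400 μM Triton X-100, 99 μM DPPC, 1.5 μM 14C-DPPC in 200 mM HEPES pH 7.0, 1 mM ATP, 2 mM DTT, 0.1 mg/ml BSA, or 400 μM Triton X-100, 98.3 μM PAPC, 1.7 μM 14C-PAPC in 100 mM HEPES pH 7.5, 2 mM ATP, 4 mM DTT.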

Row | SMILES | inhibition
18 | CCCCCCCCCCCCCCC(=O)C(=O)N[C@H](C(=O)NCC(=O)OC(C)(C)C)C(C)C | > 90%
19 | CCCCCCCCCCCCCCC(=O)C(=O)N[C@@H](CCCC)C(=O)NCC(=O)OCC | > 90%
20 | CCCCCCCCCCCCCCC(=O)C(=O)N[C@@H](CCCC)COCC(=O)OCC | > 90%
21 | CCCCCCCCCCCCCCC(=O)C(=O)N[C@@H](CCCC)C(=O)NCC(=O)O | < 25%
22 | CCCCCCCCCCCCCCC(=O)C(=O)NCCCC(=O)COCC | > 90%
23 | CCCCCCCCCCCCCCC(=O)C(=O)N[C@@H](CCCC)C(=O)NCC(=O)OC | > 90%
24 | CCCCCCCCCCCCCCC(=O)C(=O)N[C@H](C(=O)NCC(=O)O)C(C)C | < 25%
25 | CCCCCCCCCCCCCCC(=O)C(=O)N[C@@H](CCCC)C(=O)NCC(=O)OC(C)(C)C | > 90%
26 | CCCCCCCCCCCCCCC(=O)C(=O)N[C@H](C(=O)NCC(=O)OC)C(C)C | < 25%
27 | CCCCCCCCCCCCCCC(=O)C(=O)N[C@@H](CCCC)COCC(=O)OC(C)(C)C | 81%
28 | CCCCCCCCCCCCCCC(=O)C(=O)N[C@@H](CCCC)COCC(=O)O | < 25%
29 | CCCCCCCCCCCCCCC(=O)C(=O)NCCCC(=O)CO | < 25%

test system: RAW264.7; assay: Antiinflammatory activity in mouse RAW264.7 cells assessed as inhibition of Kdo2 lipid-A-stimulated arachidonic acid release at 25 uM for 1 hr; format: functional; conditions: not given
Outline: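 RAW 264.7 macrophages plated at 2 × 10^6 cells per well and left to adhere overnight. Preincubated 30 min with 25 μM inhibitor, then stimulated with Kdo2-Lipid A. Supernatants collected 1 h later. AA extracted and measured by HPLC-MS, normalized to pmol AA per million cells via DNA quantitation.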

Row | SMILES | Activity
30 | CCCCCCCCCCCCCCC(=O)C(=O)NCCC(=O)OC(C)(C)C | Toxic
31 | CCCCCCCCCCCCCCC(=O)C(=O)NCCCC(=O)OCC | Toxic
32 | CCCCCCCCCCCCCCC(=O)C(=O)N[C@H](/C=C/C(=O)OC)CCCC | Toxic
33 | CCCCCCCCCCCCCCC(=O)C(=O)N[C@@H](C)CCC(=O)OC(C)(C)C | Toxic
34 | CCCCCCCCCCC(=O)C(=O)N[C@@H](CCC(=O)OC)COC(=O)NCCCCCCCC | Toxic
35 | CCCCCCCCCCCCCCC(=O)C(=O)NCCCC(=O)N(C)S(=O)(=O)c1ccc(C)cc1 | Toxic
36 | CCCCCCCCCCCCCCC(=O)C(=O)N[C@@H](CCCC)CCC(=O)OC | Toxic
37 | CCCCCCCCCCCCCC(=O)C(=O)N[C@@H](CCCC)CCCCC(=O)O | Toxic

same assay, conditions: RAW264.7, 1 h

Row | SMILES | inhibition at 25 µM
38 | CCCCCCCCCCCCCCC(=O)C(=O)NCCCC(=O)O | 27%
39 | CCCCCCCCCCC(=O)C(=O)N[C@@H](CCCC)CCC(=O)O | 62%
40 | CCCCCCCCCCCCCCC(=O)C(=O)N[C@H](C(=O)NCC(=O)OC(C)(C)C)C(C)C | 30%
41 | CCCCCCCCCCCCCCC(=O)C(=O)N[C@H](/C=C/C(=O)O)CCCC | 16%
42 | CCCCCCCCCCCCCCC(=O)C(=O)NCC(=O)OC | 68%
43 | CCCCCCCCCCCCCCC(=O)C(=O)N[C@H](/C=C/C=C/C(=O)O)CCCC | 74%
44 | CCCCCCCCCCCCCCC(=O)C(=O)N[C@H](CCC(=O)O)CC(C)C | 6%
45 | CCCCCCCCCCCCCCC(=O)C(=O)N[C@@H](CCCC)CCCC(=O)O | 30%
46 | CCCCCCCCCCCCCCC(=O)C(=O)NCCCCC(=O)OC(C)(C)C | 59%
47 | CCCCCCCCCCC(=O)C(=O)N[C@@H](CCCC)C(=O)O | 79%
48 | CCCCCCCCCCCCCCC(=O)C(=O)N[C@H](/C=C/C(=O)OCC)CCCC | 11%
49 | CCCCCCCCCCCCCCC(=O)C(=O)N[C@@H](CCCC)CCC(=O)O | 30%

target: T3, Cytosolic phospholipase A2 (Homo sapiens) (UniProt P47712); assay: Inhibition of human group-4A cPLA2 at 0.091 mole fraction by mixed micellar assay; conditions: not given
T3 sequence (whole entry): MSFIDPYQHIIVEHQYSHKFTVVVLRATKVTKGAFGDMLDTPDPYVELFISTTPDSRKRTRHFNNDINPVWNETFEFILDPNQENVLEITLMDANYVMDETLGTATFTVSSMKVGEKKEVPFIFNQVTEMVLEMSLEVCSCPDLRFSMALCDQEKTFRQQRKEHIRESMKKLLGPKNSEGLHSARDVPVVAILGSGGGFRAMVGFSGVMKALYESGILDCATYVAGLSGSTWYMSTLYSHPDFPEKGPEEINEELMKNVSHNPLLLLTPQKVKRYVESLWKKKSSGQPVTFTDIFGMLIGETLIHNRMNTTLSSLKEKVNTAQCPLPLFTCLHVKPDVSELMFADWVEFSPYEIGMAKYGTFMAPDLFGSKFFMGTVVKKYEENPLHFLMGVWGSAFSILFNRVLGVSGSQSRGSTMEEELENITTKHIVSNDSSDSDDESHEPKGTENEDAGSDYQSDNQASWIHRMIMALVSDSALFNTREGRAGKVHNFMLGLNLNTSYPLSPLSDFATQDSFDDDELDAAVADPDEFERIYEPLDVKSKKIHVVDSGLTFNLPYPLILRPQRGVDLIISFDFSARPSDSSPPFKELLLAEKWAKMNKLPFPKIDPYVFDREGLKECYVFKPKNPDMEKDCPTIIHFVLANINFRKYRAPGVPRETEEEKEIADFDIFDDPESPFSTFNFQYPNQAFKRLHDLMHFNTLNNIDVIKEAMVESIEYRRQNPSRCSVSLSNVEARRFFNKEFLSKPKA
Outline: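 Modified Dole assay, single point at 0.091 mole fraction inhibitor. Mixed micelles: 400 μM Triton X-100, 97 μM PAPC, 1.8 μM 14C-PAPC, 3 μM PIP2. Buffer: 100 mM HEPES pH 7.5, 90 μM CaCl2, 2 mM DTT, 0.1 mg/ml BSA. Percent inhibition reported.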

Row | SMILES | inhibition
50 | CCCCCCCCCCCCCCC(=O)C(=O)N[C@H](C(=O)NCC(=O)OC(C)(C)C)C(C)C | > 90%
51 | CCCCCCCCCCCCCCC(=O)C(=O)N[C@@H](CCCC)C(=O)NCC(=O)OCC | 73%
52 | CCCCCCCCCCCCCCC(=O)C(=O)N[C@@H](CCCC)COCC(=O)OCC | 52%
53 | CCCCCCCCCCCCCCC(=O)C(=O)N[C@@H](CCCC)C(=O)NCC(=O)O | > 90%
54 | CCCCCCCCCCCCCCC(=O)C(=O)NCCCC(=O)COCC | > 90%
55 | CCCCCCCCCCCCCCC(=O)C(=O)N[C@@H](CCCC)C(=O)NCC(=O)OC | > 90%
56 | CCCCCCCCCCCCCCC(=O)C(=O)N[C@H](C(=O)NCC(=O)O)C(C)C | > 90%
57 | CCCCCCCCCCCCCCC(=O)C(=O)N[C@@H](CCCC)C(=O)NCC(=O)OC(C)(C)C | 72%
58 | CCCCCCCCCCCCCCC(=O)C(=O)N[C@H](C(=O)NCC(=O)OC)C(C)C | 25%
59 | CCCCCCCCCCCCCCC(=O)C(=O)N[C@@H](CCCC)COCC(=O)OC(C)(C)C | 44%
60 | CCCCCCCCCCCCCCC(=O)C(=O)N[C@@H](CCCC)COCC(=O)O | > 90%
61 | CCCCCCCCCCCCCCC(=O)C(=O)NCCCC(=O)CO | > 90%
